Screens deposited in PubChem BioAssay by several laboratories.
Rows were chosen to be rich in hits. Some 3.6% of all compounds tested hit in one or more screens of this group.
HCV NS3 hel inh: inhibitors of HCV NS3 helicase, primary screen, biochemical, Cy5 molecular beacon fluorescence | actives 0.56% (n = 290,000) | NS3 helicase DNA unwinding | AID 1800, 2009 | inhibition, % at 10.9 µM;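 active = inhibition above the mean of all tested compounds plus 3 SD, set per campaign, cut at about 35% in these data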;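 also: 0% = DMSO wells and 100% = thioflavine S control wells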
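Measured by: Cy5 fluorescence, 0 and 60 min reads / Assay system: NS3 helicase fragment of HCV / Control set: low DMSO, high thioflavine S at 110 µM / Times: 1 h reaction at 25 °C, ATP-initiated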
EBNA-1 inh: EBNA-1 DNA-binding inhibitors, primary screen, biochemical, fluorescence polarization. inhibition, % at 14.8 µM. actives 0.34% (n = 300,000); in the data active = inhibition above about 28%
NR3A LBD binder: binders of NR3A ligand-binding domain, primary screen, biophysical, differential scanning fluorimetry, uHTS | actives 2.5% (n = 340,000) | NR3A LBD differential scanning fluorimetry, Tm shift; 0% = protein alone, 100% = glycine-bound protein | Glutamate receptor ionotropic, NMDA 3A (GRIN3A) ligand-binding domain | Tm shift relative to glycine control, % at 25 µM;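 active = melting temperature shift of at least 10% of the positive control shift, at one fixed dose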
ZTA counter: blocks Epstein-Barr virus ZTA, an EBNA-1 counter-screen; P03206; ZTA-DNA binding, fluorescence polarization; inhibition, % at 11 µM; actives 0.15% (n = 320,000); in the data active = inhibition above about 33%
Target sequence (P03206 whole entry, looked up): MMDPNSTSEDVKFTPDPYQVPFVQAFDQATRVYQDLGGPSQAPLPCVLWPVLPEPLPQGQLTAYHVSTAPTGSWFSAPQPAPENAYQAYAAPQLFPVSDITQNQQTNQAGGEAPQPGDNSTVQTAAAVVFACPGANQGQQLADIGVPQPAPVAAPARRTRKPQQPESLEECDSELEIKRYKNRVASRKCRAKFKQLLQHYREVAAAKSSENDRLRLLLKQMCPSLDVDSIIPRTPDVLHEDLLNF
DNA FID counter: compounds displacing fluorescent DNA intercalator, primary screen, artefact control for HCV NS3 helicase inhibitor project, biochemical, FID fluorescence; DNA fluorescent intercalator displacement; inhibition, % at 7.9 µM; actives 0.17% (n = 290,000); in the data active = inhibition above about 37%;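 also: 0% = vehicle and 100% = reference compound; higher means more ethidium bromide displaced from hairpin DNA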
FGF22 binding: binders of human FGF22 protein, primary screen, FGF22 synaptogenesis inhibitor project, biophysical, thermal shift, single point. recombinant FGF22 thermal shift, SYPRO orange fluorescence; percent of sucrose octasulfate shift, DMSO zero. AID 651658, 2012. actives 1.5% (n = 340,000). activity (Tm shift, normalised), % at 9.99 µM;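 active = mean Tm shift, scaled 0 neutral to 100 positive control, at about 1.3% or above, every replicate too, limit read from the data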
Target sequence (Q9HCT0 whole entry, looked up): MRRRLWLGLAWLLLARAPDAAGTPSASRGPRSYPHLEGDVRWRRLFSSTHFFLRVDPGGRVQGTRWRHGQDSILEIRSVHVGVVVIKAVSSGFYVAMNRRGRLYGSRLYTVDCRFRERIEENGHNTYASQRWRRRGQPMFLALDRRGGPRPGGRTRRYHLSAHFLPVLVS
An asterisk follows results filed as active; . = no result given.

SMILES	HCV NS3 hel inh	EBNA-1 inh	NR3A LBD binder	ZTA counter	DNA FID counter	FGF22 binding
Cc1ccc(S(=O)(=O)Nc2ccc(NC(=O)c3cccs3)cc2)cc1	-2.0	-3.2	17.7*	-10.2	-5.3	0.7
Cc1ccc(Nc2nc3ccccc3s2)cc1	-4.7	-2.3	22.0*	6.0	-10.3	1.5*
CC1CCCCC12NC(=O)N(CC(=O)Nc1sccc1C(N)=O)C2=O (stereo unspecified)	.	.	-2.5	3.0	.	-0.1
NC(=O)N=Nc1c(O)[nH]c2ccc([N+](=O)[O-])cc12	-7.6	2.1	-0.9	-12.4	0.6	40.3
COc1ccc(/C=N/NC2=NS(=O)(=O)c3ccccc32)cc1	30.9	-4.5	1.9	-17.3	-4.8	-0.1
O=C(N/N=C/c1c[nH]c2ccccc12)C1CC1(c1ccccc1)c1ccccc1 (stereo unspecified)	-10.5	5.1	13.0*	4.7	-1.7	.
CN(CC(=O)NCCN1CCOCC1)S(=O)(=O)c1ccc(Cl)cc1	.	.	4.4	.	.	43.1*
COc1ccc(/C=C/C(=O)Nc2cccc(F)c2)cc1S(=O)(=O)N1CCOCC1	-6.8	-1.1	10.1*	-6.5	-23.4	0.4
COc1ccc(NC(=S)Nc2ccc(OC(F)F)cc2)cn1	7.6	-4.6	-1.9	10.7	-2.5	43.4*
[NH-]c1ncnc2c1N=C[N+]2=CC=CCO	-7.4	.	13.5*	.	-1.9	-0.1
COc1ccc2c3c([nH]c2c1)[C@H](CO)N(Cc1ccccc1)CC31CCN(C(=O)Nc2cccc(F)c2)CC1	.	.	.	.	.	-0.3
COc1cc([N+](=O)[O-])ccc1N	1.2	4.6	-6.5	10.0	1.5	-0.1
COc1ccc2c3c(n(C)c2c1)[C@@H](CO)N(C(=O)CC1CC1)CC31CCN(Cc2ccncc2)CC1	.	.	.	.	.	-0.1
CC(=O)Nc1ccc(S(=O)(=O)N2CCOCC2)cc1	3.3	0.3	-0.6	-0.1	1.2	.
O=C(NN=C1CCCCCC1)c1ccc2c(c1)OCO2	-7.6	-4.8	-0.9	-0.2	-1.1	43.1*
Cc1cc(SCC(=O)N/N=C/c2ccc(O)c(O)c2O)c(C)cc1Br	24.0	-1.7	25.4*	2.7	-8.9	.
C[C@H]1CN([C@@H](C)CO)C(=O)Cc2cc(NC(=O)Nc3ccc4c(c3)OCO4)ccc2O[C@@H]1CN(C)S(=O)(=O)c1ccccc1	.	.	.	.	.	-0.6
O=C(/C=C/c1cccc(Cl)c1)Nc1ncccn1	1.1	0.6	-2.9	11.2	2.7	.
COc1ccc(-c2cc3ccccc3[nH]2)cc1	-37.7	5.6	13.8*	6.1	3.5	-0.3
COc1cc(/C=N/NC(=O)CSc2cc(C)c(Br)cc2C)ccc1O	-11.0	-8.4	7.4	16.6	-9.1	.
COc1ccc(Nc2nnc(SC(C(=O)Nc3cc(C)ccc3C)c3ccccc3)s2)cc1 (stereo unspecified)	21.8	2.0	17.3*	-4.4	-5.6	-0.2
CN1C(=O)c2cc(NC(=O)c3ccc(F)c(F)c3)ccc2OC[C@H]2O[C@@H](CC(=O)Nc3ccc4c(c3)COC4)CC[C@@H]21	.	.	.	.	.	-0.2
C[C@H](O)C#Cc1cnc2c(c1)C(=O)N([C@H](C)CO)C[C@@H](C)[C@H](CN(C)C(=O)c1ccccc1F)O2	.	.	.	.	.	-0.1
O=C(NCc1ccccc1)c1sc(=S)n2c1[nH]c(=O)c1ccccc12	22.6	-0.4	11.7*	-2.2	1.0	.
CO[C@@H]1CN(C)C(=O)c2cc(NC(=O)NC(C)C)ccc2OC[C@H](C)N(CC2CC2)C[C@H]1C	.	.	.	.	.	-0.1
SMILES	HCV NS3 hel inh	EBNA-1 inh	NR3A LBD binder	ZTA counter	DNA FID counter	FGF22 binding
CCOC(=O)N1CCN(S(=O)(=O)c2ccc(C(=O)Nc3sc4c(c3C(N)=O)CC(C)(C)NC4(C)C)cc2)CC1	-25.9	-6.5	1.3	-9.7	40.6*	-0.3
Cc1cc(C(=O)NCC(=O)OCC(=O)NCCc2ccccc2)ccc1[N+](=O)[O-]	-4.7	-0.1	-0.4	17.9	-4.9	43.8*
Cc1cc(NC(=O)Nc2cccc(Cl)c2)n(-c2ccccn2)n1	-30.2	-9.9	33.4*	6.2	-8.2	0.1
O=C(C1CCCC1)N1CCCCN2[C@H](CO)[C@@H](c3ccc(-c4cccc(F)c4)cc3)[C@H]2C1	.	.	.	.	.	-0.4
C[C@H](CO)N1C[C@H](C)[C@H](CN(C)S(=O)(=O)c2ccc(Cl)cc2)OCCCC[C@H](C)Oc2ccc(NS(=O)(=O)c3ccccc3)cc2C1=O	.	.	.	.	.	0.0
Cc1c(C(=O)NCc2ccccn2)oc2ccc(S(=O)(=O)N3CCC4(CC3)OCCO4)cc12	-5.0	12.0	-1.5	24.5	-28.6	43.0*
Oc1ccccc1C=NN1CCCCCC1	.	.	2.4	.	.	-0.1
C[C@@H]1CN([C@@H](C)CO)C(=O)c2cc(NS(=O)(=O)c3cn(C)cn3)ccc2O[C@@H]1CN(C)Cc1ccc(C(=O)O)cc1	.	.	.	.	.	0.1
Cc1nnc(SCC(=O)NNC(=O)c2ccco2)n1-c1ccccc1	8.8	2.9	-1.6	0.8	4.5	-0.1
CCC(c1nc2ccccc2[nH]1)n1c(-c2ccnc(Cl)c2)nc2ccccc21 (stereo unspecified)	.	.	.	.	.	0.0
c1coc(CNC2CCCCCCC2)c1	0.8	3.5	10.6*	6.8	1.7	.
Cc1ccc2nc(NC(=O)CCNS(=O)(=O)c3cccs3)sc2c1	5.9	4.5	-5.6	3.5	-6.0	.
Cn1c(=O)c2c(ncn2Cc2ccc(Cl)cc2)n(C)c1=O	-6.2	1.6	0.0	-8.5	-5.5	43.6*
CN(C)c1nc(NCc2ccccc2)nc(SCC(=O)Nc2ccc(Cl)c(Cl)c2)n1	-0.8	-3.5	32.2*	6.1	-1.4	.
O=C(CCN1C(=O)C2CC=C(Cl)CC2C1=O)Nc1ccccc1O (stereo unspecified)	4.4	3.6	10.8*	2.1	-3.3	.
C[C@H]1CN([C@@H](C)CO)C(=O)c2cccc(NC(=O)c3ccncc3)c2O[C@@H]1CN(C)Cc1ccc(C(F)(F)F)cc1	.	.	.	.	.	16.6*
S=C1NCN(Cc2ccco2)CN1CCc1ccccc1	-5.7	-10.8	-2.2	-10.7	-11.8	0.0
CO[C@@H]1CN(C)C(=O)c2cc(NC(C)=O)ccc2OC[C@@H](C)NC[C@@H]1C	.	.	.	.	.	-0.2
CC(C)(C)[S@](=O)N1Cc2cc(C(=O)N3CCCCC3)nc(-c3cccc(-c4ccc(C#N)cc4)c3)c2[C@@H]1CCO	.	.	.	.	.	-0.4
CCOCC(=O)Nc1ccccc1C(=O)N1CCOCC1	-9.1	-5.4	-1.9	3.1	-5.6	44.1*
O=C(Nc1ccc(-c2csc(Nc3ccccc3)n2)cc1)c1ccccc1	-23.8	13.0	17.3*	-12.6	-1.9	0.2
